ChEMBL document CHEMBL4725242, “Discovery of GS-9688 (Selgantolimod) as a Potent and Selective Oral Toll-Like Receptor 8 Agonist for the Treatment of Chronic Hepatitis B” (J Med Chem, 2020)
Active and inactive are the calls of the source.

Columns and labels:
[1] = Drug metabolism in human hepatocytes assessed as oxidation of lipophilic chain; assay type: ADME, cell-based, Hepatocyte
[2] = molecular target: Toll-like receptor 2 (Homo sapiens) (UniProt O60603); test: Agonist activity at human TLR2 expressed in HEK293 cells assessed as increase in NF-kappaB activation up to 10 uM incubated for 24 hrs by quanti-blue SEAP reporter gene assay; assay type: cell-based; settings: dose microM <=10, time 24.0 hrs
Toll-like receptor 2 (Homo sapiens), sequence (O60603 whole entry): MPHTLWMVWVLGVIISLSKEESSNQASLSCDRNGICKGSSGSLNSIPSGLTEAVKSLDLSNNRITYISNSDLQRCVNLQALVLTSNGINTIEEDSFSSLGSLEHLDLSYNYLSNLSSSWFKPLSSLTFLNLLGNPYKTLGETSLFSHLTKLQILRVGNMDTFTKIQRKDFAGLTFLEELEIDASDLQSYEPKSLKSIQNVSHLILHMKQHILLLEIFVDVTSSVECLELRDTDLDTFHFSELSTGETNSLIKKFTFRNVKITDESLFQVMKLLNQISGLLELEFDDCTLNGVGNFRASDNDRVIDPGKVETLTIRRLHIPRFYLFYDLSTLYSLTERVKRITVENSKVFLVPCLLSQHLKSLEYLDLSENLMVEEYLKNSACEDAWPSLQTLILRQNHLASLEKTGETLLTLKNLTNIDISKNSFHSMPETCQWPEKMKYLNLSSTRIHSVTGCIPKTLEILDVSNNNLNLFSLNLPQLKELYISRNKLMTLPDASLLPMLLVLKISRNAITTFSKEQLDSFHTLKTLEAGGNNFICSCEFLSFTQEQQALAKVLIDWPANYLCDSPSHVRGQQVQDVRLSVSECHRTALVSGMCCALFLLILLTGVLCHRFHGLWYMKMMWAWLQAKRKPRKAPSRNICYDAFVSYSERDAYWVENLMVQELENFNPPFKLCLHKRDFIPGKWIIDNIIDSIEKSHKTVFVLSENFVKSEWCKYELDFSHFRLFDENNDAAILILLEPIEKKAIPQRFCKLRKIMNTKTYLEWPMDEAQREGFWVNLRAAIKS
In short: (§1)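 HEK293 cells stably expressing individual human TLRs or other innate immune receptors, used as reporter gene assays. Minimum effective concentration defined as the level giving a 3-fold rise over background.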

[3] = molecular target: T1, Nucleotide-binding oligomerization domain-containing protein 1 (Homo sapiens) (UniProt Q9Y239); test: Agonist activity at human NOD1 expressed in HEK293 cells assessed as increase in NF-kappaB activation up to 10 uM incubated for 24 hrs by quanti-blue SEAP reporter gene assay; assay type: cell-based; settings: dose microM <=10, time 24.0 hrs; in short: as §1
T1 sequence (whole entry): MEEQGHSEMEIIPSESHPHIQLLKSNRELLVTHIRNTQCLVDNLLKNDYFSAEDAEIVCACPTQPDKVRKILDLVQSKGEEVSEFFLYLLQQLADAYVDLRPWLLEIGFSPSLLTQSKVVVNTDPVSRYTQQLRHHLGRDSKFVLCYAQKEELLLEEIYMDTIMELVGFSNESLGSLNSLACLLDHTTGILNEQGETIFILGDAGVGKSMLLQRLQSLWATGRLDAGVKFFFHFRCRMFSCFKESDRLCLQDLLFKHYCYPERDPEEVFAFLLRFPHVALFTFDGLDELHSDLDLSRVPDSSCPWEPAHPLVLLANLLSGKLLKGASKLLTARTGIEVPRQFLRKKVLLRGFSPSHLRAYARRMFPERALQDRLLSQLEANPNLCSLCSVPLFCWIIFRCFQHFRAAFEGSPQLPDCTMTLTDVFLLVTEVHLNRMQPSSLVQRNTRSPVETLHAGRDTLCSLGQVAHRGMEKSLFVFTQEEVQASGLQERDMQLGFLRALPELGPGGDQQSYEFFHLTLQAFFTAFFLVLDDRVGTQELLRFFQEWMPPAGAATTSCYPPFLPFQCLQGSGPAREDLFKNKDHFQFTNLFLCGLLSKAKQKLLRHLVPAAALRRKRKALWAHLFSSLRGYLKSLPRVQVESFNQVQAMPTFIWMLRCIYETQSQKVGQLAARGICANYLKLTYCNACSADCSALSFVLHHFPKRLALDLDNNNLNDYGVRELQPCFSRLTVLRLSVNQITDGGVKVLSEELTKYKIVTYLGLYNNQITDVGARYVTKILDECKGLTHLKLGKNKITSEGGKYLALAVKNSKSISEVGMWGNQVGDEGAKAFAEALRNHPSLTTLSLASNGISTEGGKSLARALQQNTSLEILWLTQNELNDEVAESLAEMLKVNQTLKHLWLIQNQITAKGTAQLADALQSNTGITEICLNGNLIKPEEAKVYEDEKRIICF

[4] = Clearance in rat hepatic microsomes at 2 uM measured up to 60 mins in presence of NADPH generating system by LC-MS/MS analysis; assay type: ADME, Microsome; settings: liver microsomes
[5] = system: Probable ATP-dependent RNA helicase DDX58 (Homo sapiens); test: Agonist activity at human RIG1 expressed in HEK293 cells assessed as induction of IFN-inducible ISG54 promoter activity up to 10 uM after overnight incubation by secreted lucia luciferase reporter gene assay; settings: dose microM <=10

- Drug metabolism [1]: Metabolite_Detected
- Activity [2]: inactive
- Activity [3]: inactive
- CLhep predicted at 2 µM [4]: 50 mL/min/kg
- Activity [5]: inactive
Structure (SMILES): CCCC[C@](C)(CO)Nc1nc(N)nc2cc(F)cnc12 [SELGANTOLIMOD]
